Measurements taken from article PMC4124067 (International Journal of Nanomedicine, 2014).
Like-named read-outs stand apart in the source and are kept apart here.

Legend:
[1] = system: tubulin; assay: Tubulin polymerization assay; assay type: biochemical
How it was run: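 Kit-based assay: 3 mg/mL tubulin in 80 mM PIPES, pH 6.9, with glycerol, run at 37°C. Test compound at 10 and 34 μM, parent drug at 10 μM as positive control, plus untreated control. Polymerization followed as OD340, read once per minute for 60 min. Maximum rate (Vmax, mOD/min) and time to reach it taken from the curves.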

[2] = system: A549-luc-c8 human lung adenocarcinoma cells; assay: MTT cytotoxicity assay; assay type: cell-based; details: 48 h
How it was run: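 A549-luc-c8 luciferase-expressing cells grown in RPMI 1640 with 10% FBS and antibiotic at 37°C, 5% CO2. Seeded at 5,000 cells per 100 μL medium per well. Free parent drug, conjugate nanoparticles or blank nanoparticles added across a concentration series for 48 h at 37°C. MTT then added for 3 h, dye dissolved in DMSO, A570 read. IC50 taken from survival plots; blank-particle IC50 expressed at drug-equivalent dose.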

[3] = system: orthotopic Lewis lung carcinoma; details: cited from earlier work

For `CC(=O)O[C@H]1C(=O)[C@@]2(C)[C@H]([C@H](OC(=O)c3ccccc3)[C@]3(O)C[C@H](OC(=O)[C@H](O)[C@@H](NC(=O)c4ccccc4)c4ccccc4)C(C)=C1C3(C)C)[C@]1(OC(C)=O)CO[C@@H]1C[C@@H]2O` [PX, paclitaxel], the “Vmax (maximum rate of tubulin polymerization)” value ([1]; 10 μM, 37°C, 3 mg/mL tubulin) was 29.0±0.0 mOD/min, the “time at which Vmax was reached” value ([1]; 60 minute time course) was 0 to 3 min and the IC50 [2] was 5.3 ± 3.2 nM.
In the case of `N.N.[Cl][Pt][Cl]` [Cisplatin, cisplatin], the therapeutic effect ([3]; treatment starting on day 1) is given as “suppressed primary lung tumor growth and lymph node metastasis” and the therapeutic effect ([3]; treatment starting on day 10) is given as “failed to show any significant therapeutic effect”.
